The structures appear in SMILES notation.

Broadly, the Ki is the dissociation constant of the complex between target and ligand, obtained from inhibition or displacement. Higher therefore signals a looser hold on the target. As a reminder, the EC50 is the midpoint of the concentration-response curve. A low value points to an effect from little substance.

In experiment [1] the target is T1, Glucocorticoid receptor (Homo sapiens, UniProt P04150).
T1 sequence (P04150 whole entry): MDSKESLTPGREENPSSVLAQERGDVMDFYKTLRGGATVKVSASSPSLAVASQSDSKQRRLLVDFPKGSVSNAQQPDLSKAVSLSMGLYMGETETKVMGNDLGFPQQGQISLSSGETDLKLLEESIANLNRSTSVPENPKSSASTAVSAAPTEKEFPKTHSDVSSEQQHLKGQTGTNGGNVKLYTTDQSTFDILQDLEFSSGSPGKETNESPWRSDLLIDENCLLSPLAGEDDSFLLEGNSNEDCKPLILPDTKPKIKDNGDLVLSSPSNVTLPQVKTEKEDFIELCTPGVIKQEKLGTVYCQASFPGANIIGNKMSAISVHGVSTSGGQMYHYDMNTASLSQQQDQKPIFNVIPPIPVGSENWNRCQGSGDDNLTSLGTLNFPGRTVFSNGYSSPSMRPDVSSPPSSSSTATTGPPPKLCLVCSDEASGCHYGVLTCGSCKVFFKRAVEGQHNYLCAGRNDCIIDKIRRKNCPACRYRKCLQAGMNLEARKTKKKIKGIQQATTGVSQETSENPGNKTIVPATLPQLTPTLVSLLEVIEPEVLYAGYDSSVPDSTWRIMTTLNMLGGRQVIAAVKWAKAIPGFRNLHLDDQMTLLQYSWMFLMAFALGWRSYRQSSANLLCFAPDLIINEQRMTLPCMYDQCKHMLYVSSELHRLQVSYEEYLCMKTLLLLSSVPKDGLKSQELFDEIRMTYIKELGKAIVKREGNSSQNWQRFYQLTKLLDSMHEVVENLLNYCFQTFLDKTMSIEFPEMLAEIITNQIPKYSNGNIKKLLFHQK
As to the kind of experiment: Binding affinity to GR.

Another experiment has as its target T2, Progesterone receptor (Homo sapiens, UniProt P06401).
T2 sequence (P06401 whole entry): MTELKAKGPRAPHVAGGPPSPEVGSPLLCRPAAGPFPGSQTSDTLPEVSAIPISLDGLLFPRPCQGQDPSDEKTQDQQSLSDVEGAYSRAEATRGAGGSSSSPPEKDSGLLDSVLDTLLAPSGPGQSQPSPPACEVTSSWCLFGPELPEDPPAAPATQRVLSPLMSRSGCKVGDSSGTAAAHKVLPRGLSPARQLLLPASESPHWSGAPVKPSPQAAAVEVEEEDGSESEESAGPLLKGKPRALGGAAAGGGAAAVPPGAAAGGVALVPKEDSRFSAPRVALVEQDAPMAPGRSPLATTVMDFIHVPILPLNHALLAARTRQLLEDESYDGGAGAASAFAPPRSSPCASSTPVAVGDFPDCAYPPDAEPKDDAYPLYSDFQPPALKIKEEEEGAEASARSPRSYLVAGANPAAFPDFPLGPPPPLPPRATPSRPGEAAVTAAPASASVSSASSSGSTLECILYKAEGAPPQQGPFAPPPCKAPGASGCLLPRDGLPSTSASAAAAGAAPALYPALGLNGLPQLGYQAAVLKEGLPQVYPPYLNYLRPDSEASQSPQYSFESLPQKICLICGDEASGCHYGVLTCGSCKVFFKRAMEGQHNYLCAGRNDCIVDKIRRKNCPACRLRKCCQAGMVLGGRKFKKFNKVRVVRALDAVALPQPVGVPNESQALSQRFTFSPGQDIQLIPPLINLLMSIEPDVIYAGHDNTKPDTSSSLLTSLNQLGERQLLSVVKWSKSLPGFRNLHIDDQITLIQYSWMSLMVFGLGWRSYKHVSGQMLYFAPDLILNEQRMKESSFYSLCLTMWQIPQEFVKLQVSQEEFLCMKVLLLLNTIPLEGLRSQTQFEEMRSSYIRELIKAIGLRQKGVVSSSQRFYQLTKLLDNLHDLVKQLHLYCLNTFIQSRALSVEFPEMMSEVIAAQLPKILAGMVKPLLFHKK
Put plainly: Binding affinity to PR. In a few lines: (§1)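 Competitive binding assays on PR and MR. Values are means of at least three separate experiments, each with triplicate determinations, ± SEM. A value without SEM comes from a single determination.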

Experiment [2] deals with T3, Mineralocorticoid receptor (Homo sapiens, UniProt P08235).
T3 sequence (P08235 whole entry): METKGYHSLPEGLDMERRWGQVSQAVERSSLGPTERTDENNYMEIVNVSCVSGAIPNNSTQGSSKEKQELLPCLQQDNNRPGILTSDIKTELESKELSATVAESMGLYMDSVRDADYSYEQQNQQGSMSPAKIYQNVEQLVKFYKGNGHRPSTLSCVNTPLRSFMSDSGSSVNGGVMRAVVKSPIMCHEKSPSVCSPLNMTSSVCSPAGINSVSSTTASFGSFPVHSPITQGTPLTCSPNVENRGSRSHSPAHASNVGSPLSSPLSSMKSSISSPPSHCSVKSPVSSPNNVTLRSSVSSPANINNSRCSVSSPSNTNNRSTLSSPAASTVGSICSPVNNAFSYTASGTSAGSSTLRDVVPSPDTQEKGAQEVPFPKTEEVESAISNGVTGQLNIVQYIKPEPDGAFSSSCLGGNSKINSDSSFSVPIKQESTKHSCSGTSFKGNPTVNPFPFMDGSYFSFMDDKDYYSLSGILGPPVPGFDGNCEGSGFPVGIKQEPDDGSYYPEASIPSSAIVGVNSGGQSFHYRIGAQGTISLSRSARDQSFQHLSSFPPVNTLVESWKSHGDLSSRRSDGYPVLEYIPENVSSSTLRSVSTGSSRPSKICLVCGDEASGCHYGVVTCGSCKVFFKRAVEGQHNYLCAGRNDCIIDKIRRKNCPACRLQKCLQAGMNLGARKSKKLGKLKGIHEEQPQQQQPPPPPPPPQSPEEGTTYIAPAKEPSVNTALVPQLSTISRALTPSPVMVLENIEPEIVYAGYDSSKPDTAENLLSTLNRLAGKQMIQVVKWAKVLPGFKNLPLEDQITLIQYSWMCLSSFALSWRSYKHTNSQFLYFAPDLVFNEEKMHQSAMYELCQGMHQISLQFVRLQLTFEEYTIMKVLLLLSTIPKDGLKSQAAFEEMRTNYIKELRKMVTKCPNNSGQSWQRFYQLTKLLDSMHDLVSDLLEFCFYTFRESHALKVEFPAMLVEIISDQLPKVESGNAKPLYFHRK
As to the kind of experiment: Binding affinity to MR. In a few lines: as §1

Another experiment deals with T4, Androgen receptor (Homo sapiens, UniProt P10275).
T4 sequence (P10275 whole entry): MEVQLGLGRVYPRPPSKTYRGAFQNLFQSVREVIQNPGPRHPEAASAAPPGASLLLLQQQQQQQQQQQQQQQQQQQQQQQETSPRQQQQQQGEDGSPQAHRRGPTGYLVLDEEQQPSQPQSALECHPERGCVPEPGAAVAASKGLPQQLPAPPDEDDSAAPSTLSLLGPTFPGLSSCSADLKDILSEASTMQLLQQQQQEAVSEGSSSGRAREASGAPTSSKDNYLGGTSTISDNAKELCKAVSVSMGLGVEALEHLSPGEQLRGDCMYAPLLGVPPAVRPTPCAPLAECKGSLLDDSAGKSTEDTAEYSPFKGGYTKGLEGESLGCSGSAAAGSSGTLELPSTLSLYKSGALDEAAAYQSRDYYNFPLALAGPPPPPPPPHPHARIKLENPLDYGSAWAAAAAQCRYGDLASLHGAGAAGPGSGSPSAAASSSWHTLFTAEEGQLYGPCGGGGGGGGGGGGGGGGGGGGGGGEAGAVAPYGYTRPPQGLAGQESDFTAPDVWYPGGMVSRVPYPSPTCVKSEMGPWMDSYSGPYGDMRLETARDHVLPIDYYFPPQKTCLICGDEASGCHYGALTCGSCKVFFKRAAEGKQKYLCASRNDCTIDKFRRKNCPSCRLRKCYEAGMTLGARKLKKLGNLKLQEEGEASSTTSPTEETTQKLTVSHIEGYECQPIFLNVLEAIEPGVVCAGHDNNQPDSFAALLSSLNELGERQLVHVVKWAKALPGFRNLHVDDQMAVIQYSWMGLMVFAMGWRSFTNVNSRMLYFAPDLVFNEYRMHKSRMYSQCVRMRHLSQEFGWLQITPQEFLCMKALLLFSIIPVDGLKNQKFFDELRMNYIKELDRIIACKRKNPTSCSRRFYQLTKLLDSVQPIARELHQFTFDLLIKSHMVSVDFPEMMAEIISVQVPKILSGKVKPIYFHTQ
Put plainly: Binding affinity to AR.

Experiment [3] has as its system RPMI-8226. As to the kind of experiment: Inhibition of tumor growth in human RPMI8226 cells xenografted nude mouse at 3 mg/kg, po after 4 weeks relative to Dexamethasone. Type of experiment: functional. For orientation: In xenograft studies the graft and the host belong to different species.
Experiment [4] concerns RPMI-8226. Put plainly: Inhibition of tumor growth in human RPMI8226 cells xenografted nude mouse at 10 mg/kg, po after 4 weeks relative to Dexamethasone. The format is functional.
Experiment [5] concerns RPMI-8226. As to the kind of experiment: Inhibition of tumor growth in human RPMI8226 cells xenografted nude mouse at 30 mg/kg, po after 4 weeks relative to Dexamethasone. Type of experiment: functional.
The target in experiment [6] is T1, Glucocorticoid receptor. As to the kind of experiment: Antagonist activity at human GR expressed in CV1 cells by GRE activation assay. Type of experiment: functional, cell-based, CV-1.

As to `COc1c(O)ccc2c1-c1ccc3c(c1/C(=C/c1sccc1C(O)C(F)(F)F)O2)C(C)=CC(C)(C)N3` (racemic), the Ki on Glucocorticoid receptor [1] is 1.4 nM; at Progesterone receptor it was 1780 nM; in experiment [2], 670 nM; on Androgen receptor, 1900 nM. For the same compound, the Efficacy in the experiment on RPMI-8226 [3] turned out to be 52%; with RPMI-8226 [4] it was 89%; with RPMI-8226 [5], 97%. The compound further gave an EC50 at Glucocorticoid receptor [6] of 0.3 nM.

Values taken from ChEMBL document CHEMBL1148778, “Synthesis and characterization of nonsteroidal glucocorticoid receptor modulators for multiple myeloma” (J Med Chem, 2007).
